Experiment [1] has as its system T1, Protease (Human T-cell leukemia virus type I), Q82134 [L40I].
T1 sequence (whole entry): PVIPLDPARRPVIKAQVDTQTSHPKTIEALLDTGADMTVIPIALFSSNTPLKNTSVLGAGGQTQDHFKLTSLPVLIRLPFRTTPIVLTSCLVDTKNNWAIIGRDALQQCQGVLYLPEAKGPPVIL
Nature of the experiment: Inhibition of HTLV-1 protease L40I mutant at 50 nM by fluorimetric assay. The method in brief: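 Recombinant L40I-mutant HTLV-I protease, mutation limits autoproteolysis; fluorescent substrate read-out. Test compound at 50 nM, percent inhibition from single determinations.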

Experiment [2] deals with Protease (Human immunodeficiency virus 1) (UniProt Q9YQ12). Nature of the experiment: Inhibition of recombinant HIV-1 protease at 50 nM.
Experiment [3] has as its target Protease (Human T-cell leukemia virus type I, UniProt Q82134, L40I). Nature of the experiment: Inhibition of HTLV-1 protease L40I mutant by fluorimetric assay. The method in brief:
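Recombinant L40I-mutant HTLV-I protease, mutation limits autoproteolysis; fluorescent substrate cleavage. Percent inhibition measured singly at 1, 5, 10, 20, 50 and 100 nM test compound. IC50 read from fitted sigmoid plot, error range from RMSD of the plot.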

Sequence of Protease (Human immunodeficiency virus 1) (Q9YQ12 as listed by the source): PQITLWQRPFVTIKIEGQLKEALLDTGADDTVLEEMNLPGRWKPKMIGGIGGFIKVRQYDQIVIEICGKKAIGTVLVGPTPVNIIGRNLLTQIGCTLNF

What is called inhibition is the relative decrease from the control value, in per cent. Turning to `CC(C)(C)CNC(=O)[C@H]1N(C(=O)[C@@H](O)[C@H](Cc2ccccc2)NC(=O)[C@@H](NC(=O)Cc2ccccc2)C(C)(C)C)CSC1(C)C`, the inhibition amounted to 8% in experiment [1] and 22% in experiment [2].
The corresponding values for `CC(C)(C)CNC(=O)[C@H]1N(C(=O)[C@@H](O)[C@H](Cc2ccccc2)NC(=O)[C@@H](NC(=O)C(C)(C)c2ccccc2)C(C)(C)C)CSC1(C)C` are 4% and 80%.
The corresponding values for `CC(C)(C)CNC(=O)[C@H]1N(C(=O)[C@@H](O)[C@H](Cc2ccccc2)NC(=O)[C@@H](NC(=O)[C@@H](N)C(C)(C)C)C(C)(C)C)CSC1(C)C` are 19% and 95%.
The IC50 is the concentration needed to halve the response being measured. Low readings indicate greater potency, high ones weaker potency. `CCCC(=O)NC(C(=O)N[C@H](C(=O)N[C@@H](Cc1ccccc1)[C@H](O)C(=O)N1CSC(C)(C)[C@H]1C(=O)NCC(C)(C)C)C(C)(C)C)c1cc(F)c(F)c(F)c1` (stereo in doubt; 20a) [listing 1 of 2 here] had an IC50 in experiment [3] of 11 nM.
Take `CC[C@H](C)[C@H](N)C(=O)N[C@H](C(=O)N[C@@H](Cc1ccccc1)[C@H](O)C(=O)N1CSC(C)(C)[C@H]1C(=O)NCC(C)(C)C)C(C)(C)C`: the inhibition in experiment [1] is 31%; in experiment [2] it was 97%.
The corresponding values for `CCCC(=O)NC(C(=O)N[C@H](C(=O)N[C@@H](Cc1ccccc1)[C@H](O)C(=O)N1CSC(C)(C)[C@H]1C(=O)NCC(C)(C)C)C(C)(C)C)c1cc(F)c(F)c(F)c1` (stereo in doubt; 19b) are 18% and 68%.
Molecule `CCCC(=O)NC(C(=O)N[C@H](C(=O)N[C@@H](Cc1ccccc1)[C@H](O)C(=O)N1CSC(C)(C)[C@H]1C(=O)NCC(C)(C)C)C(C)(C)C)c1cc(F)c(F)c(F)c1` (stereo in doubt; 19a) [listing 1 of 2 here] showed an IC50 in experiment [3] of 13.2 nM.
Regarding `CC(C)(C)CNC(=O)[C@H]1N(C(=O)[C@@H](O)[C@H](Cc2ccccc2)NC(=O)[C@@H](NC(=O)[C@@H](N)C2CCCCC2)C(C)(C)C)CSC1(C)C`, the inhibition in experiment [1] came to 65%; in experiment [2], 99%. In experiment [3], this molecule displayed an IC50 of 35.8 nM.
In the case of `CCCC(=O)NC(C(=O)N[C@H](C(=O)N[C@@H](Cc1ccccc1)[C@H](O)C(=O)N1CSC(C)(C)[C@H]1C(=O)NCC(C)(C)C)C(C)(C)C)c1cc(F)c(F)c(F)c1` (single isomer, unassigned; enantiomer b), the inhibition in experiment [1] was found to be 20%; in experiment [2] it was 80%.
For the molecule `CC(C)(C)CNC(=O)[C@H]1N(C(=O)[C@@H](O)[C@H](Cc2ccccc2)NC(=O)[C@@H](NC(=O)[C@@H](N)c2ccccc2)C(C)(C)C)CSC1(C)C`, the inhibition was 69% in experiment [1] and > 99% in experiment [2]. Further, in experiment [3], half-maximal inhibition (IC50) was put at 37 nM.
As for `CCCC(=O)N[C@H](C(=O)N[C@H](C(=O)N[C@@H](Cc1ccccc1)[C@H](O)C(=O)N1CSC(C)(C)[C@H]1C(=O)NCC(C)(C)C)C(C)(C)C)c1ccccc1`, the inhibition in experiment [1] was determined as 93%. The INH in experiment [2] was found to be 99 nM. The molecule also yielded an IC50 in experiment [3] of 6.4 nM.
For the molecule `CCCC(=O)NC(C(=O)N[C@H](C(=O)N[C@@H](Cc1ccccc1)[C@H](O)C(=O)N1CSC(C)(C)[C@H]1C(=O)NCC(C)(C)C)C(C)(C)C)c1cc(F)c(F)c(F)c1` (stereo in doubt; 19a) [listing 2 of 2 here], the values for the inhibition in experiment [1] and in experiment [2] were 84% and > 99%, respectively.
The corresponding values for `CC(C)(C)CNC(=O)[C@H]1N(C(=O)[C@@H](O)[C@H](Cc2ccccc2)NC(=O)[C@@H](NC(=O)C(=O)c2ccccc2)C(C)(C)C)CSC1(C)C` are 33% and 76%.
The corresponding values for `CC(C)(C)CNC(=O)[C@H]1N(C(=O)[C@@H](O)[C@H](Cc2ccccc2)NC(=O)[C@@H](NC(=O)[C@H](O)c2ccccc2)C(C)(C)C)CSC1(C)C` are 10% and 82%.
The corresponding values for `CCCC(=O)NC(C(=O)N[C@H](C(=O)N[C@@H](Cc1ccccc1)[C@H](O)C(=O)N1CSC(C)(C)[C@H]1C(=O)NCC(C)(C)C)C(C)(C)C)c1cc(F)c(F)c(F)c1` (stereo in doubt; 20a) [listing 2 of 2 here] are 81% and > 99%.
Consider `CC(C)(C)CNC(=O)[C@H]1N(C(=O)[C@@H](O)[C@H](Cc2ccccc2)NC(=O)[C@@H](NC(=O)C(C(=O)OCc2ccccc2)c2ccccc2)C(C)(C)C)CSC1(C)C` (mixture of isomers), for which the figures for the inhibition in experiment [1] and in experiment [2] were 26% and 34%, respectively.
For the molecule `CCCC(=O)N[C@H](C(=O)N[C@H](C(=O)N[C@@H](Cc1ccccc1)[C@H](O)C(=O)N1CSC(C)(C)[C@H]1C(=O)NCC(C)(C)C)C(C)(C)C)[C@@H](C)CC`, the inhibition stood at 86% in experiment [1] and 95% in experiment [2]. In experiment [3], this molecule came in with an IC50 of 6.1 nM.
Regarding `CC(C)(C)CNC(=O)[C@H]1N(C(=O)[C@@H](O)[C@H](Cc2ccccc2)NC(=O)[C@@H](NC(=O)C2CCCCN2)C(C)(C)C)CSC1(C)C` (single isomer, unassigned; enantiomer b), the inhibition was found to be 11% in experiment [1] and 54% in experiment [2].
As for `CC(C)(C)CNC(=O)[C@H]1N(C(=O)[C@@H](O)[C@H](Cc2ccccc2)NC(=O)[C@@H](NC(=O)[C@@H](N)Cc2ccccc2)C(C)(C)C)CSC1(C)C`, the figures for the inhibition in experiment [1] and in experiment [2] were 28% and > 99%, respectively.
The corresponding values for `CC(C)(C)CNC(=O)[C@H]1N(C(=O)[C@@H](O)[C@H](Cc2ccccc2)NC(=O)[C@@H](NC(=O)C2CCCCN2)C(C)(C)C)CSC1(C)C` (stereo in doubt; 14a) are 24% and 93%.
The corresponding values for `CC(C)[C@H](N)C(=O)N[C@H](C(=O)N[C@@H](Cc1ccccc1)[C@H](O)C(=O)N1CSC(C)(C)[C@H]1C(=O)NCC(C)(C)C)C(C)(C)C` are 26% and 96%.
The corresponding values for `CC(C)(C)CNC(=O)[C@H]1N(C(=O)[C@@H](O)[C@H](Cc2ccccc2)NC(=O)[C@@H](NC(=O)[C@@H](O)c2ccccc2)C(C)(C)C)CSC1(C)C` are 43% and 92%.

The values above are taken from ChEMBL document CHEMBL1681720, “Maintaining potent HTLV-I protease inhibition without the P3-cap moiety in small tetrapeptidic inhibitors” (Bioorg Med Chem Lett, 2011).
